The values that follow come from ChEMBL document CHEMBL1142292, “Synthesis and biological activity of novel peptide mimetics as melanocortin receptor agonists” (Bioorg Med Chem Lett, 2008).

In general, EC50 refers to the midpoint of the concentration-response curve. A higher EC50 goes with lower potency in that assay. In general, Ki refers to a measure of affinity in units of concentration, obtained from inhibition or displacement.

Test [1] concerns the target T1, Melanocortin receptor 3 (Homo sapiens, UniProt P41968). Nature of the test: Agonist activity at human MC3 receptor expressed in HEK293 cells. In kind it is functional, cell-based. The essentials:
(§1)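 HEK293 cells stably transfected with the receptor subtype and a CRE-luciferase reporter; cells assayed in 96-well format for luciferase activity. Response expressed as percent of maximal activity (Emax) of NDP-MSH (MT-I) reference agonist.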

The target of test [2] is T1, Melanocortin receptor 3. Nature of the test: Displacement of europium labeled NDP-alpha-MSH from human MC3 receptor expressed in HEK293 cells. It is filed as cell-based. The essentials: (§2)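 HEK293 cells stably transfected with each human receptor subtype; competing unlabeled ligands displace a constant concentration of europium-labeled NDP-α-MSH, read by time-resolved fluorometry; IC50 and Ki calculated.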

For test [3], the target named is T2, Melanocyte-stimulating hormone receptor (Homo sapiens, UniProt Q01726). Nature of the test: Displacement of europium labeled NDP-alpha-MSH from human MC1 receptor expressed in HEK293 cells. It is filed as cell-based. The gist of the method:
as §2

For test [4], the target named is T2, Melanocyte-stimulating hormone receptor. The test can be described thus: Agonist activity at human MC1 receptor expressed in HEK293 cells. It is filed as functional, cell-based. The essentials: as §1
The target in test [5] is T3, Melanocortin receptor 4 (Homo sapiens, UniProt P32245). Nature of the test: Agonist activity at human MC4 receptor expressed in HEK293 cells. It is filed as functional, cell-based. The gist of the method:
as §1

In test [6] the target is T3, Melanocortin receptor 4. Nature of the test: Displacement of europium labeled NDP-alpha-MSH from human MC4 receptor expressed in HEK293 cells. It is filed as cell-based. The essentials: as §2

T3 sequence (P32245 whole entry): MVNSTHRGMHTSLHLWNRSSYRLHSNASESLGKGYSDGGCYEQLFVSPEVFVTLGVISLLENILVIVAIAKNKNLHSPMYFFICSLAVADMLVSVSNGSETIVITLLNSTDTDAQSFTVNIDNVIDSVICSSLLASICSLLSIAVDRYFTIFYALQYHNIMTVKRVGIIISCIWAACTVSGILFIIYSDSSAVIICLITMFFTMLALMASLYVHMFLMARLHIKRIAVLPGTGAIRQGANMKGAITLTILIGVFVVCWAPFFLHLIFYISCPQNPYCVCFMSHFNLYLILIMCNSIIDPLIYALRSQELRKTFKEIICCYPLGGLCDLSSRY
T2 sequence (Q01726 whole entry): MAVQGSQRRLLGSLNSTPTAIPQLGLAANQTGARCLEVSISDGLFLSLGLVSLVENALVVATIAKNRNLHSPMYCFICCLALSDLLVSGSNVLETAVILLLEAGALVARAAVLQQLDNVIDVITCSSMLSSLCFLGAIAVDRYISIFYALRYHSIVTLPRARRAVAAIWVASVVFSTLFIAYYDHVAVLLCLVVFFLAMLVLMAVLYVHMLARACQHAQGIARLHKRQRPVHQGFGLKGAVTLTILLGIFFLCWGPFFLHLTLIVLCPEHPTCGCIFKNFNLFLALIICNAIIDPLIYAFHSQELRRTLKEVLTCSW
T1 sequence (P41968 whole entry): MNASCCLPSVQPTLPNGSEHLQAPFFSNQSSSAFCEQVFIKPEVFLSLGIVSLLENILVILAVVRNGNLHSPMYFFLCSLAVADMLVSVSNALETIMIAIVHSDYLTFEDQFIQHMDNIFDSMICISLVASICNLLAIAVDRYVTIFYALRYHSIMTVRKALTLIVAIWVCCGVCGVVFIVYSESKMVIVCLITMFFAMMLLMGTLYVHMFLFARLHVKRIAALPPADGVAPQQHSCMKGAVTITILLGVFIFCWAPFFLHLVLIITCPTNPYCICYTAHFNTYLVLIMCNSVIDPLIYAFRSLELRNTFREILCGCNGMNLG

As for `N=C(N)NCCC[C@H](NC(=O)[C@H](N)Cc1ccc(F)cc1)C(=O)N1CCCCC1`, the figures for the EC50 in test [1], in test [4] and in test [5] were > 25 µM, > 50 µM and > 50 µM, respectively. For the same molecule, the figures for the Ki in test [2], in test [3] and in test [6] were > 100 µM, > 100 µM and > 25 µM, respectively.

In the case of `N=C(N)NCCC[C@H](CC1CCCCC1)NC(=O)[C@H](N)Cc1ccc(F)cc1`, the concentration for a half-maximal effect (EC50) in test [1] was > 15 µM; in test [4], > 25 µM; in test [5], > 50 µM. Further, the Ki in test [2] turned out to be 9.1 µM; in test [6], 6.7 µM.

Turning to `NC(N)=NCCC[C@H](Cc1ccccc1)NC(=O)[C@H](N)Cc1ccc(F)cc1`, the EC50 in test [1] and in test [5] was > 100 µM each time. Moreover, the Ki in test [2] is 3.5 µM; in test [3], > 25 µM; in test [6], 4.2 µM.

Turning to `N[C@H](Cc1ccc(Cl)cc1)C(=O)N1CCC(Cn2cncn2)(C2CCCCC2)CC1`, the EC50 was 0.23 µM in test [1], 2 µM in test [4] and 0.016 µM in test [5]. Further, the Ki in test [2] is 2.3 µM; in test [3] it was > 10 µM; in test [6] it was 0.023 µM.

On to `N[C@H](Cc1ccc(F)cc1)C(=O)NCCC(Cn1cncn1)C1CCCCC1` (some centres undefined), for which the half-maximal effective concentration (EC50) in test [1] was > 50 µM; in test [4], > 25 µM; in test [5], > 25 µM. The values for the Ki in test [2], in test [3] and in test [6] were 4.5 µM, > 25 µM and > 50 µM, respectively.

Turning to `NC(N)=NCCC[C@@H](CN1CCCCC1)NC(=O)[C@H](N)Cc1ccc(F)cc1`, the EC50 in test [1] was > 100 µM; in test [4], > 50 µM; in test [5] it was > 100 µM. Also, the Ki in test [2], in test [3] and in test [6] was > 100 µM each time.
